Activity calls are given as the source filed them.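 The calls were made as follows, unless noted: active = NADPH fluorescence slope more negative than the mean of all samples by about 3 SD, 99.7% confidence; inactive = the rest.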
What was measured:
[1] = inhibitors of TNFa-induced NFkB p65 translocation, primary screen, imaging, HUVEC, MLSMR starter and 10KST1 sets (AID 438;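 active = inhibition above 20% together with a positive visual image hit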;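 also: compound added about 3h40 before a 20 min TNFalpha stimulation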;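 as to inhibition: signal is the nuclear over cytoplasmic p65 intensity ratio per well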); details: HUVEC TNFa-induced p65 nuclear translocation; cell count: measured here: nuclei count (cytotoxicity indicator), at 2.08 µM; inhibition: at 2 µM, stronger effect = higher value, 0% TNFa-plus-vehicle, 100% no-TNFa wells
[2] = reduction of polyQ htt aggregates in cells – imaging, exon1htt(103Q)mCFP cells, high-content imaging, primary screen (AID 483;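 active = visual image review flags a hit and inhibition of aggregation exceeds 20%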;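 also: compound exposure lasted 3 days before fixation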;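 as to nuclei count: percent of the per-plate median nuclei count of sample wells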); details: exon1htt(103Q)mCFP cell line, aggregate imaging, at 2 µM; inhibition of aggregation: stronger effect = higher value; nuclei count: measured here: cell count, toxicity
[3] = endothelial E-selectin expression blockers – imaging, HUVEC, immunofluorescence, MLSMR starter and 10KST1 sets, primary screen (AID 487;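 active = visually confirmed hit in the image check and inhibition above 20%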;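 as to inhibition: signal is fraction of cell area covered by stained E-selectin grains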;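 as to nuclei count: 100% = median nuclei count of all wells on the same plate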); details: HUVEC TNFalpha-induced E-selectin immunofluorescence imaging, at 2 µM; inhibition: stronger effect = higher value; nuclei count: measured here: cell number, toxicity
[4] = target: Voltage-gated potassium channel subunit beta-2 (Rattus norvegicus) (UniProt P62483); assay: inhibitors of rat Kvbeta2 reductase activity – biochemical, NADPH fluorescence, primary screen (AID 622;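 active = fluorescence slope higher than the sample average by over 3 SD, cut at about -0.22 in these data, passing the limit was not always enough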;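 also: slope of raw intensity against log time taken from 70 to 1610 s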); details: recombinant KvBeta, 4-cyanobenzaldehyde reduction, at 10 µM, stronger effect = higher value
[5] = target: Voltage-gated potassium channel subunit beta-2 (Rattus norvegicus) (UniProt P62483); assay: enhancers of rat Kvbeta2 NADPH turnover – biochemical, NADPH fluorescence, primary screen (AID 623); details: Recombinant KvBeta, NADPH fluorescence decrease slope, 10 min; at 10 µM; stronger effect = lower value;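 also: fluorescence intensity change per second fitted from 20 to 320 s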
[6] = target: Muscarinic acetylcholine receptor M4 (Homo sapiens) (UniProt P08173); assay: M4-linked GIRK flux change, two-sided – cell-based, HEK293 M4/GIRK, thallium flux, BTC-AM, M4 allosteric agonist project, primary screen (AID 625;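 active = fluorescence slope after compound addition differing from the mean of all tested samples at 99.7% confidence, mostly higher but some lower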;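 also: thallium influx through GIRK channels coupled to M4 in HEK293 cells with BTC-AM dye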); details: at 10 µM, actives lie on both sides
How it was run: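 Assay system: HEK293 cells with M4 receptor and GIRK channels / Controls: carbachol and DMSO controls / Schedule: 1 h dye loading, 2 min kinetic read / Technique: kinetic fluorescence with BTC-AM dye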

[7] = blockers of RIG-like receptor reporter activation – cell-based, Sendai virus stimulus, luciferase, 10K MLSCN set, TLR/RLR signaling modifier project, primary screen (AID 602276;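 active = inhibition at or above 50% at 10 µM; inactive = inhibition below 50%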;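 also: firefly luciferase from ISG56 promoter only with Renilla not read in this screen; 0% = Sendai virus plus DMSO and 100% = medium plus DMSO without virus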); details: HEK293 RL24 IRF3 luciferase reporter, at 10 µM, stronger effect = higher value
[8] = TLR3 IRF3 reporter activation blockers – cell-based, poly I:C stimulus, luciferase, 10K MLSCN set, primary screen (AID 602277;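 active = inhibition of the reporter signal at or above 50%; inactive = inhibition below 50%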); details: HEK293-TLR3 RL24 IRF3 luciferase reporter, at 10 µM, stronger effect = higher value

Sequence of Voltage-gated potassium channel subunit beta-2 (Rattus norvegicus) (P62483 whole entry, looked up): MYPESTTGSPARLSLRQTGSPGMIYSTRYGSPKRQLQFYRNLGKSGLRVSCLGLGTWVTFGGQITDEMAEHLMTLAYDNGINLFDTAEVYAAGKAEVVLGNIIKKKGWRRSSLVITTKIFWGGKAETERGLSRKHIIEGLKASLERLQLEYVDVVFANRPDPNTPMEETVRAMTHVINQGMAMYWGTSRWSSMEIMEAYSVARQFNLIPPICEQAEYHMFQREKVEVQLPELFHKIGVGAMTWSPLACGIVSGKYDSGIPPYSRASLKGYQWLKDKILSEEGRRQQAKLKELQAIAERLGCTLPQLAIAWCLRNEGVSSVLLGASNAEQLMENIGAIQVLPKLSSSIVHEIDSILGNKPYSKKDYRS
Sequence of Muscarinic acetylcholine receptor M4 (Homo sapiens) (P08173 whole entry, looked up): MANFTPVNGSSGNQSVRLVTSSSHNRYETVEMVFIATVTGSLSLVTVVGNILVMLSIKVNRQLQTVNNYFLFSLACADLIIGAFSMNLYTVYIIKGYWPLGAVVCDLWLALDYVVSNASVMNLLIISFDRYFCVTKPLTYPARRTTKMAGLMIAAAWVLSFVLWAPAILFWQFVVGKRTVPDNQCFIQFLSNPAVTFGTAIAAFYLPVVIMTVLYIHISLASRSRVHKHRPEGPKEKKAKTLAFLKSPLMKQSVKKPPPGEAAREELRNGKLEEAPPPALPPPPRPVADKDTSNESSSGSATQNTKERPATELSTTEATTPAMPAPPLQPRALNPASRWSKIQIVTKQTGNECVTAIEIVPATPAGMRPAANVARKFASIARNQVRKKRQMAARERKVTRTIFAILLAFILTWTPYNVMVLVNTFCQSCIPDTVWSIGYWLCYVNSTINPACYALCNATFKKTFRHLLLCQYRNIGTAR

SMILES	cell count [1]	inhibition [1]	inhibition of aggregation [2]	nuclei count [2]	inhibition [3]	nuclei count [3]	fluorescence slope [4]	NADPH fluorescence slope [5]	fluorescence slope [6]	inhibition [7]	inhibition [8]
CN(C)c1nc(N)nc(CSc2nnnn2-c2cccc3ccccc23)n1	627	-10.4% (inactive)	27.3% (inactive)	71.9%	-69.3% (inactive)	103%	-0.463 (inactive)	-3.9e-05 (inactive)	0.00537 (inactive)	18.6% (inactive)	14.8% (inactive)
CCOc1cc2[nH]c(=O)n(CCCCC(=O)N3CCCCCC3)c(=O)c2cc1OCC	218	2.2% (inactive)	4.8% (inactive)	86.8%	14.4% (inactive)	89.8%	-0.437 (inactive)	-0.00041 (inactive)	0.00663 (inactive)	14.3% (inactive)	18.4% (inactive)
O=C(c1cccs1)c1cn(CC(=O)N2CCc3ccccc3C2)c2ccccc12	785	-2.9% (inactive)	-15.5% (inactive)	100%	-137% (inactive)	123%	-0.519 (inactive)	-3.8e-05 (inactive)	0.00668 (inactive)	11.1% (inactive)	8.88% (inactive)
CCNC(=O)N1c2ccc(OCC)cc2C(C)=CC1(C)C	599	2.5% (inactive)	37.2% (inactive)	94.1%	-34% (inactive)	102%	-0.588 (inactive)	-3e-05 (inactive)	0.00404 (inactive)	-6.26% (inactive)	4.09% (inactive)
O=C(Cn1nc(C(F)(F)F)c2c1CCCC2)NCCN1CCOCC1	584	-6.8% (inactive)	-26.7% (inactive)	103%	-8.6% (inactive)	93.4%	-0.516 (inactive)	-0.00011 (inactive)	0.00274 (inactive)	17.5% (inactive)	25.2% (inactive)
COc1ccc(N2C(=O)CC(NC3CC3)C2=O)cc1 (centres undefined)	416	9.4% (inactive)	0.9% (inactive)	108%	7.7% (inactive)	110%	-0.577 (inactive)	1.5e-05 (inactive)	0.00561 (inactive)	16.4% (inactive)	24% (inactive)
O=C(Nc1cccnc1)Nc1ccc2c(c1)OCO2	420	0.8% (inactive)	-14.9% (inactive)	121%	6% (inactive)	51.1%	-0.418 (inactive)	6.4e-06 (inactive)	0.00717 (inactive)	-19.2% (inactive)	-53.4% (inactive)
Cc1ccnc(NS(=O)(=O)c2ccc(N=CC3=C(O)CC(C)(C)CC3=O)cc2)n1	395	2.5% (inactive)	-9% (inactive)	79.4%	7.7% (inactive)	110%	-0.474 (inactive)	9.9e-06 (inactive)	0.00511 (inactive)	7.45% (inactive)	1.62% (inactive)
COC(=O)CCN1CCC(C(N)=O)CC1	336	-6.3% (inactive)	-4.2% (inactive)	107%	-132% (inactive)	129%	-0.437 (inactive)	6.8e-05 (inactive)	0.00663 (inactive)	1.78% (inactive)	6.83% (inactive)
CCOC(=O)C1CCN(C(=O)CSc2n[nH]c(=O)[nH]c2=O)CC1	653	7.8% (inactive)	16.5% (inactive)	88.6%	34.2% (inactive)	114%	-0.339 (inactive)	-5.5e-05 (inactive)	0.00512 (inactive)	12.2% (inactive)	9.53% (inactive)
Oc1cccc2ccc(Nc3ccccn3)nc12	583	-9.7% (inactive)	-24.8% (inactive)	82.5%	11.4% (inactive)	99.8%	-0.563 (inactive)	-3.9e-05 (inactive)	0.0033 (inactive)	11% (inactive)	97.5% (active)
Cc1noc(C)c1C(=O)OCC(=O)Nc1ccccc1C(=O)NC(C)c1ccccc1 (centres undefined)	503	4.7% (inactive)	-4% (inactive)	94.3%	-72.6% (inactive)	106%	-0.414 (inactive)	-0.000106 (inactive)	0.00545 (inactive)	9.57% (inactive)	7.74% (inactive)
Cc1ccc(S(=O)(=O)N2CCN(C(=O)CN3C(=O)NC4(CCOc5ccccc54)C3=O)CC2)cc1 (centres undefined)	697	-3.3% (inactive)	8.6% (inactive)	106%	-38.5% (inactive)	112%	-0.44 (inactive)	-0.000543 (inactive)	0.00414 (inactive)	-12.9% (inactive)	-7.58% (inactive)
Cn1c(=O)c2ncn(CC(=O)NCCOc3ccccc3)c2n(C)c1=O	503	-4.4% (inactive)	-3.1% (inactive)	98%	43% (inactive)	91.5%	-0.52 (inactive)	2.9e-06 (inactive)	0.00467 (inactive)	18% (inactive)	14.3% (inactive)
CCn1cc(/C=C(/C#N)S(=O)(=O)c2ccccc2)cn1	593	-10.9% (inactive)	7% (inactive)	75%	-61.5% (inactive)	99.9%	-0.488 (inactive)	-9.1e-05 (inactive)	0.00519 (inactive)	-4.56% (inactive)	-9.84% (inactive)
Cn1c(SCC(N)=O)nnc1C1CCN(S(=O)(=O)c2ccccc2C(F)(F)F)CC1	554	-12.3% (inactive)	4% (inactive)	88.2%	33.9% (inactive)	96.6%	-0.214 (inactive)	-3.4e-05 (inactive)	0.00588 (inactive)	10.8% (inactive)	19.2% (inactive)
O=C(NCCN1CCCC1)C1COc2ccccc2O1 (centres undefined)	511	-0.5% (inactive)	-4.3% (inactive)	73.8%	-28.7% (inactive)	100%	-0.587 (inactive)	-3.1e-05 (inactive)	0.0064 (inactive)	1.21% (inactive)	11.8% (inactive)
COc1cccc(OC)c1C(=O)Nc1ccccc1N1CCCC1	417	-3.4% (inactive)	3.7% (inactive)	92.9%	4.8% (inactive)	118%	-0.474 (inactive)	-5.8e-05 (inactive)	0.00391 (inactive)	15.4% (inactive)	8.75% (inactive)
Cc1ccc(C(=O)Nc2ccc3c(c2)OCO3)o1	466	0% (inactive)	-13.9% (inactive)	106%	-17.5% (inactive)	121%	-0.603 (inactive)	-2.2e-05 (inactive)	0.00576 (inactive)	-40.3% (inactive)	-49.6% (inactive)

From PubChem BioAssay
